Columns and labels:
[1] = biological target: T1, Progesterone receptor (Homo sapiens, UniProt P06401); assay: Binding affinity to PR
T1 sequence (P06401 whole entry): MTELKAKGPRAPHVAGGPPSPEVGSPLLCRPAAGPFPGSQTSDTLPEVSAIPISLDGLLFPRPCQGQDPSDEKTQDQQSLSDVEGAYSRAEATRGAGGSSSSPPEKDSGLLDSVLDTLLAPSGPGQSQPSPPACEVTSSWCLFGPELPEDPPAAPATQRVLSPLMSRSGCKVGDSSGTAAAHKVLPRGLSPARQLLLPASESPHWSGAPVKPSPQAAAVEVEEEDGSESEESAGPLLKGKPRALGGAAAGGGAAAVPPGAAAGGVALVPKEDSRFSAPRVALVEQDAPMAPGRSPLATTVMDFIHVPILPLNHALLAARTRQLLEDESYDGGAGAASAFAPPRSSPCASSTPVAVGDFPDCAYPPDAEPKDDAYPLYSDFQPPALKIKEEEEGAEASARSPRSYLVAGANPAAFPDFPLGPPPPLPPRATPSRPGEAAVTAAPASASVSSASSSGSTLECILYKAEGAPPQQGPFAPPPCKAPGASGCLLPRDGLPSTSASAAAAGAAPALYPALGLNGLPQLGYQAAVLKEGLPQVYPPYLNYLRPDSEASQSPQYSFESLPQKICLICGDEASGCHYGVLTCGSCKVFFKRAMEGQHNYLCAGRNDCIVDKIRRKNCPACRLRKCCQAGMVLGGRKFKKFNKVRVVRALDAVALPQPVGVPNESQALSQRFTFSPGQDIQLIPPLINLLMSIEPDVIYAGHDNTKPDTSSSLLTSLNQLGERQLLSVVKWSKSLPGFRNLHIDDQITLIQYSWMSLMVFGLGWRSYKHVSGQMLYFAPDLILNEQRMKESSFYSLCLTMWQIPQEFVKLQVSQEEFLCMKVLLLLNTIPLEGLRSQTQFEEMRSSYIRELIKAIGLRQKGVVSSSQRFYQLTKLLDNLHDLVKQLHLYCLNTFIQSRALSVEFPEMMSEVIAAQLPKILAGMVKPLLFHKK
Procedure, shortened: (§1)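 Competitive binding assays on PR and MR. Values are means of at least three separate experiments, each with triplicate determinations, ± SEM. A value without SEM comes from a single determination.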

[2] = system: RPMI-8226; assay: Antiproliferative activity against human RPMI8226 cells after 4 days; assay type: functional, cell-based; conditions: RPMI-8226, 96 h
[3] = biological target: T2, Mineralocorticoid receptor (Homo sapiens, UniProt P08235); assay: Binding affinity to MR; procedure, shortened: as §1
T2 sequence (P08235 whole entry): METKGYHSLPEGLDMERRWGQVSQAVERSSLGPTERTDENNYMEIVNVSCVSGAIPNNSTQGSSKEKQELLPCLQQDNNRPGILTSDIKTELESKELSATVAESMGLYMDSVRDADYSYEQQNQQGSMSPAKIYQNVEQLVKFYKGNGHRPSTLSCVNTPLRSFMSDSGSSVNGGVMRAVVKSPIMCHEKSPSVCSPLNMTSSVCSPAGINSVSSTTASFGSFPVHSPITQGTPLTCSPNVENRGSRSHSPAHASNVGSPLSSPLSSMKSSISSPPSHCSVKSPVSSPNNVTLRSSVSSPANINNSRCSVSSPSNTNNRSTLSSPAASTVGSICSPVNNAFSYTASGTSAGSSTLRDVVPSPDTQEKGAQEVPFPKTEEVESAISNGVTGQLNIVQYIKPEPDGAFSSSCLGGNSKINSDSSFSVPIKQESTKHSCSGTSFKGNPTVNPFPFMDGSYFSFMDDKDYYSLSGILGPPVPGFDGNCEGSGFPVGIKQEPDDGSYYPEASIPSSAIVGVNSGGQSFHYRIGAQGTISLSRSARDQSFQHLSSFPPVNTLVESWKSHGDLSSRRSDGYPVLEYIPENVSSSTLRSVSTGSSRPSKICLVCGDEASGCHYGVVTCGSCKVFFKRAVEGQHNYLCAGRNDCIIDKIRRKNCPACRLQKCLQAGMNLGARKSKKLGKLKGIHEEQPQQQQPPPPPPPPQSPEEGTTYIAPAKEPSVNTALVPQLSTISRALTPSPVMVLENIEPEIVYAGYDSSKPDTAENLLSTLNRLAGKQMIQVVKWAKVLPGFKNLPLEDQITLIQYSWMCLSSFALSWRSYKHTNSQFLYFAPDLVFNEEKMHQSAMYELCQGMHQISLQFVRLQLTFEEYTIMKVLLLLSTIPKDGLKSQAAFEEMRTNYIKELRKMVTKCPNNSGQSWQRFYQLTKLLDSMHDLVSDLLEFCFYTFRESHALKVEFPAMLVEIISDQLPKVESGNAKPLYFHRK

[4] = biological target: T3, Glucocorticoid receptor (Homo sapiens, UniProt P04150); assay: Binding affinity to GR
T3 sequence (P04150 whole entry): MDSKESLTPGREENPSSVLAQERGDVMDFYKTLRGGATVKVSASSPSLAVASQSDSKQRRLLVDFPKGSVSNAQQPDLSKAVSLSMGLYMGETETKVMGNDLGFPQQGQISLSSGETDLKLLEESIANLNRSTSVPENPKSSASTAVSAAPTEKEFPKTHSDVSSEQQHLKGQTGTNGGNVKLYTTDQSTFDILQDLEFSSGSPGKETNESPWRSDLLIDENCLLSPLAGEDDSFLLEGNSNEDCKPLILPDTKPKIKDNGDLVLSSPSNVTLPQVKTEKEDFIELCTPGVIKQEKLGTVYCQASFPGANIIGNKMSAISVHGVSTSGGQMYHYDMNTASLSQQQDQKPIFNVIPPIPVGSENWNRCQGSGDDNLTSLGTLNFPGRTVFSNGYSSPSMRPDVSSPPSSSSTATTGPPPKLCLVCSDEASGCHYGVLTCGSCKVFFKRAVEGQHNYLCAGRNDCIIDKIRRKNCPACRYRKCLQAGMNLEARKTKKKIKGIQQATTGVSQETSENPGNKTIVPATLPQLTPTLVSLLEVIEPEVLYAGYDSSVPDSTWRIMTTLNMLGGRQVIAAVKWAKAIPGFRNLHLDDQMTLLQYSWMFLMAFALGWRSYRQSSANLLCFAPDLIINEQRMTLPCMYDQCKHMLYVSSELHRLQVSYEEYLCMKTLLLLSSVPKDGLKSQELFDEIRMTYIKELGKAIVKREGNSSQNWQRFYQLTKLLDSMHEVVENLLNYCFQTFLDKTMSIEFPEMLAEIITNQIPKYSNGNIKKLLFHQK

[5] = system: RPMI-8226; assay: Antiproliferative activity against human RPMI8226 cells after 4 days relative to Dexamethasone; assay type: functional
[6] = biological target: T3, Glucocorticoid receptor; assay: Activity at human GR expressed in NHDFneo cells assessed as inhibition of IL-6 production; assay type: cell-based

| Ki [1] [nM] | IC50 [2] [nM] | Ki [3] [nM] | Ki [4] [nM] | IC50 [6] [nM] | SMILES | Efficacy [5] [%] |
| --- | --- | --- | --- | --- | --- | --- |
| 190 | 8.5 | 10 | 0.2 | 0.2 | COCc1ccsc1/C=C1\Oc2ccc(O)c(OC)c2-c2ccc3c(c21)C(C)=CC(C)(C)N3 | 98 |
| 1400 | 4.9 | 980 | 0.7 | 0.2 | COc1c(O)ccc2c1-c1ccc3c(c1/C(=C/c1sccc1CO)O2)C(C)=CC(C)(C)N3 | 99 |

| SMILES | Ki [1] [nM] | IC50 [2] [nM] | Ki [3] [nM] | Ki [4] [nM] | IC50 [6] [nM] | Efficacy [5] [%] |
| --- | --- | --- | --- | --- | --- | --- |
| CO/N=C(\C)c1ccsc1/C=C1\Oc2ccc(O)c(OC)c2-c2ccc3c(c21)C(C)=CC(C)(C)N3 | 38 | 9.5 | 48 | 1.1 | 0.2 | 101 |

Reference: ChEMBL document CHEMBL1148778, “Synthesis and characterization of nonsteroidal glucocorticoid receptor modulators for multiple myeloma” (J Med Chem, 2007)
